Data published in ChEMBL document CHEMBL1145471, “Small molecule regulators of autophagy identified by an image-based high-throughput screen” (Proc Natl Acad Sci U S A, 2007).
Calls of active or inactive are those of the source. The calls are words filed in the database; no cut-off is given here.

Key:
H4 [1] = assay: Increase in light chain 3-GFP+ autophagosome vesicle area per cell in human H4 cells at 7.4 uM after 24 hrs by high throughput fluorescence microscopy relative to control; assay type: functional
Procedure, shortened: (§1)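 H4 cells stably expressing LC3-GFP, seeded in 96-well plates and exposed to compound for 24 h; fixed in 4% paraformaldehyde, nuclei stained with 3 μg/ml DAPI. Automated fluorescence microscopy scored number, size and intensity of LC3-GFP spots; values expressed relative to DMSO-treated wells, rapamycin positive control. Triplicate wells, mean ± SD; experiments repeated three times.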

H4 [2] = assay: Increase in light chain 3-GFP+ autophagosome vesicle intensity per cell in human H4 cells at 7.4 uM after 24 hrs by high throughput fluorescence microscopy relative to control; assay type: functional; procedure, shortened: as §1
H4 [3] = assay: Increase in long-lived protein degradation in human H4 cells after 1 hr relative to control; assay type: functional; set-up: concentration or dose not given beside the values
H4 [4] = assay: Increase in long-lived protein degradation in human H4 cells after 24 hrs relative to control; assay type: functional; set-up: concentration or dose not given beside the values
H4 [5] = assay: Decrease in FYVE-RFP+ vesicle intensity per cell in human H4 cells after 4 hrs relative to control; assay type: functional; set-up: concentration or dose not given beside the values
Procedure, shortened: (§2)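 H4 cells stably expressing FYVE-RFP (H4-FYVE), grown in DMEM with 10% FBS, penicillin/streptomycin and 2 mM L-glutamine at 37°C, 5% CO2, seeded in 96-well plates and exposed to compound. Fixed in 4% paraformaldehyde, nuclei stained with 3 μg/ml DAPI, FYVE-RFP+ vesicles quantified by high-throughput fluorescence microscopy against DMSO control. Triplicate wells, mean ± SD.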

H4 [6] = assay: Increase in light chain 3-GFP+ autophagosome vesicle number per cell in human H4 cells at 7.4 uM after 24 hrs by high throughput fluorescence microscopy relative to control; assay type: functional
Procedure, shortened: (§3)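 H4 cells stably expressing LC3-GFP, kept in DMEM/10% FBS at 37°C, 5% CO2, were seeded in 96-well plates and exposed to compound for 24 h. Cells were then fixed in 4% paraformaldehyde and stained with 3 μg/ml DAPI. Automated fluorescence microscopy scored the number, size and intensity of LC3-GFP spots. Values are percent of DMSO wells, in triplicate, mean ± SD. Rapamycin served as positive control.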

H4 [7] = assay: Increase in long-lived protein degradation in human H4 cells after 4 hrs relative to control; assay type: functional; set-up: concentration or dose not given beside the values
H4 [8] = assay: Decrease in FYVE-RFP+ vesicle intensity per cell in human H4 cells after 8 hrs relative to control; assay type: functional; set-up: concentration or dose not given beside the values; procedure, shortened: as §2
H4 [9] = assay: Decrease in FYVE-RFP+ vesicle intensity per cell in human H4 cells after 2 hrs relative to control; assay type: functional; set-up: concentration or dose not given beside the values; procedure, shortened: as §2
H4 [10] = assay: Induction of light chain 3-GFP level in human H4 cells at 7.4 uM after 24 hrs by high throughput fluorescence microscopy relative to control; assay type: functional; procedure, shortened: as §3
H4 [11] = assay: Increase in long-lived protein degradation in human H4 cells after 2 hrs relative to control; assay type: functional; set-up: concentration or dose not given beside the values
H4 [12] = assay: Effect on FYVE-RFP+ vesicle intensity per cell in human H4 cells after 2 hrs relative to control; assay type: functional; set-up: concentration or dose not given beside the values; procedure, shortened: as §2
H4 [13] = assay: Induction of light chain 3-GFP level in human H4 cells at 2.1 uM after 24 hrs by high throughput fluorescence microscopy relative to control; assay type: functional
H4 [14] = assay: Increase in light chain 3-GFP+ autophagosome vesicle number per cell in human H4 cells at 2.1 uM after 24 hrs by high throughput fluorescence microscopy relative to control; assay type: functional
Procedure, shortened: (§4)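 H4 cells stably expressing LC3-GFP were grown in DMEM with 10% FBS and 2 mM L-glutamine at 37°C, 5% CO2. They were exposed to each compound for 24 h, with DMSO as negative and rapamycin as positive control. Cells were then fixed in 4% paraformaldehyde and stained with 3 μg/ml DAPI. High-throughput fluorescence imaging scored LC3-GFP spot number, size and intensity, expressed relative to DMSO. Mean ± SD of triplicates; experiments repeated three times.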

H4 [15] = assay: Increase in light chain 3-GFP+ autophagosome vesicle area per cell in human H4 cells at 2.1 uM after 24 hrs by high throughput fluorescence microscopy relative to control; assay type: functional
H4 [16] = assay: Effect on FYVE-RFP+ vesicle intensity per cell in human H4 cells after 8 hrs relative to control; assay type: functional; set-up: concentration or dose not given beside the values; procedure, shortened: as §2
H4 [17] = assay: Effect on FYVE-RFP+ vesicle intensity per cell in human H4 cells after 4 hrs relative to control; assay type: functional; set-up: concentration or dose not given beside the values; procedure, shortened: as §2
H4 [18] = assay: Increase in light chain 3-GFP+ autophagosome vesicle intensity per cell in human H4 cells at 2.1 uM after 24 hrs by high throughput fluorescence microscopy relative to control; assay type: functional
H4 [19] = assay: Increase in light chain 3-GFP+ autophagosome vesicle number per cell in human H4 cells at 5.0 uM after 24 hrs by high throughput fluorescence microscopy relative to control; assay type: functional; procedure, shortened: as §4
H4 [20] = assay: Increase in light chain 3-GFP+ autophagosome vesicle area per cell in human H4 cells at 5.0 uM after 24 hrs by high throughput fluorescence microscopy relative to control; assay type: functional
Procedure, shortened: (§5)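 H4 cells stably expressing LC3-GFP, seeded in 96-well plates and exposed to compound for 24 h; screening concentrations were 3–12 μM, with rapamycin 0.22 μM and bafilomycin A1 0.40 μM. Cells fixed in 4% paraformaldehyde and stained with 3 μg/ml DAPI. Number, size and intensity of LC3-GFP spots measured by high-throughput fluorescence microscopy and expressed as percent of DMSO-treated wells. Rapamycin was the positive control. Triplicate wells, mean ± SD; experiments repeated three times.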

H4 [21] = assay: Increase in light chain 3-GFP+ autophagosome vesicle intensity per cell in human H4 cells at 5.0 uM after 24 hrs by high throughput fluorescence microscopy relative to control; assay type: functional; procedure, shortened: as §4
H4 [22] = assay: Induction of light chain 3-GFP level in human H4 cells at 5.0 uM after 24 hrs by high throughput fluorescence microscopy relative to control; assay type: functional; procedure, shortened: as §3
H4 [23] = assay: Induction of light chain 3-GFP level in human H4 cells at 8.3 uM after 24 hrs by high throughput fluorescence microscopy relative to control; assay type: functional
Procedure, shortened: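 H4 cells stably expressing LC3-GFP, grown in DMEM with 10% FBS, penicillin/streptomycin and 2 mM L-glutamine at 37°C, 5% CO2. Cells were seeded in 96-well plates and exposed to library compounds at 3–12 μM for 24 h, then fixed in 4% paraformaldehyde and stained with 3 μg/ml DAPI. LC3-GFP spot number, size and intensity were measured by high-throughput fluorescence microscopy and expressed relative to DMSO. Triplicates, mean ± SD.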

H4 [24] = assay: Increase in FYVE-RFP+ vesicle intensity per cell in human H4 cells after 4 hrs relative to control; assay type: functional; set-up: concentration or dose not given beside the values; procedure, shortened: as §2
[25] = target: Serine/threonine-protein kinase mTOR (Homo sapiens, UniProt P42345); assay: Effect on mTOR phosphorylation in human H4 cells at 8.3 uM after 4 hrs; assay type: cell-based
Procedure, shortened: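 H4 cells exposed to compound for 4 h. Lysates analysed by Western blot with anti-phospho and anti-total mTOR antibodies, with actin as loading control. Rapamycin served as reference.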

H4 [26] = assay: Increase in light chain 3-GFP+ autophagosome vesicle number per cell in human H4 cells at 8.3 uM after 24 hrs by high throughput fluorescence microscopy relative to control; assay type: functional; procedure, shortened: as §4
H4 [27] = assay: Reduction of poly(Q) level in human H4 cells expressing EGFP-Q79-HA after 24 hrs; assay type: functional, cell-based
Procedure, shortened: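 H4 cells were transiently transfected with an EGFP-Q79-HA expression vector. The medium was replaced 6 h after transfection and compounds were added. Poly(Q) was detected with anti-HA antibody.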

H4 [28] = assay: Increase in light chain 3-GFP+ autophagosome vesicle intensity per cell in human H4 cells at 8.3 uM after 24 hrs by high throughput fluorescence microscopy relative to control; assay type: functional; procedure, shortened: as §4
H4 [29] = assay: Increase in ratio of light chain 3 subunit 2 to light chain 3 subunit 1 in human H4 cells at 8.3 uM after 4 hrs by Western blot; assay type: functional, cell-based
Procedure, shortened: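 H4 cells were treated with each compound for 4 h, then lysed. Lysates were immunoblotted with anti-LC3 antibody, with actin as loading control. LC3II and LC3I bands were compared as an LC3II/LC3I ratio.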

H4 [30] = assay: Increase in FYVE-RFP+ vesicle intensity per cell in human H4 cells after 2 hrs relative to control; assay type: functional; set-up: concentration or dose not given beside the values; procedure, shortened: as §2
H4 [31] = assay: Increase in light chain 3-GFP+ autophagosome vesicle area per cell in human H4 cells at 8.3 uM after 24 hrs by high throughput fluorescence microscopy relative to control; assay type: functional; procedure, shortened: as §5
H4 [32] = assay: Increase in FYVE-RFP+ vesicle intensity per cell in human H4 cells after 8 hrs relative to control; assay type: functional; set-up: concentration or dose not given beside the values; procedure, shortened: as §2

With `CC(=O)C1=C(O)[C@@H]2[C@H]3c4c[nH]c5cccc(c45)C[C@H]3C(C)(C)N2C1=O` [CYCLOPIAZONIC ACID] the Activity (H4 [1]) was 178.53%, the Activity (H4 [2]) was 186.44% and the Activity (H4 [3]) was 103.58%. For the same compound, the Activity (H4 [4]) was 96.32%, the Activity (H4 [5]) was 30.54% and the Activity (H4 [6]) was 162.66%. The Activity (H4 [7]) was 96.45%, the Activity (H4 [8]) was 33.06% and the Activity (H4 [9]) was 41.44%. It also gave an Activity (H4 [10]) of 112.62% and an Activity (H4 [11]) of 97.66%.

`C/C=C/C[C@@H](C)[C@@H](O)[C@H]1C(=O)N[C@@H](CC)C(=O)N(C)CC(=O)N(C)[C@@H](CC(C)C)C(=O)N[C@@H](C(C)C)C(=O)N(C)[C@@H](CC(C)C)C(=O)N[C@@H](C)C(=O)N[C@H](C)C(=O)N(C)[C@@H](CC(C)C)C(=O)N(C)[C@@H](CC(C)C)C(=O)N(C)[C@@H](C(C)C)C(=O)N1C` [CYCLOSPORINE] showed an Activity (H4 [12]) of 73.62%, an Activity (H4 [3]) of 114.15% and an Activity (H4 [4]) of 104.28%. The Activity (H4 [13]) was 159.64%, the Activity (H4 [7]) was 101.74% and the Activity (H4 [14]) was 155.88%. For the same compound, the Activity (H4 [15]) was 181.14%, the Activity (H4 [16]) was 55.82% and the Activity (H4 [17]) was 71.69%. For the same compound, the Activity (H4 [18]) was 178.79% and the Activity (H4 [11]) was 117.39%.

Work on `OCCN(CCO)c1nc(N2CCCCC2)c2nc(N(CCO)CCO)nc(N3CCCCC3)c2n1` [DIPYRIDAMOLE] yielded an Activity (H4 [3]) of 82.64%, an Activity (H4 [4]) of 79.08% and an Activity (H4 [5]) of 30.25%. For the same compound, the Activity (H4 [7]) was 81.07%, the Activity (H4 [19]) was 170.2% and the Activity (H4 [8]) was 32.54%. The Activity (H4 [9]) was 32.22%, the Activity (H4 [20]) was 199.02% and the Activity (H4 [21]) was 213.63%. It also gave an Activity (H4 [22]) of 158.96% and an Activity (H4 [11]) of 79.22%.

For `CN1CCN(CCCN2c3ccccc3Sc3ccc(C(F)(F)F)cc32)CC1` [TRIFLUOPERAZINE], the Activity (H4 [23]) was 105.72%, the Activity (H4 [24]) was 111.52% and the Activity [25] was “inactive”. It also gave an Activity (H4 [26]) of 364.24%, an Activity (H4 [3]) of 76.62% and an Activity (H4 [4]) of 124.78%. For the same compound, the Activity (H4 [27]) was “Dose-dependent effect”, the Activity (H4 [28]) was 1010.35% and the Activity (H4 [29]) was “Active”. It also gave an Activity (H4 [30]) of 136.58%, an Activity (H4 [7]) of 109% and an Activity (H4 [31]) of 520.24%. For the same compound, the Activity (H4 [11]) was 105.6% and the Activity (H4 [32]) was 94.28%.
